Source: PubChem
A selection: hits, their analogues and other compounds. The true share with any hit is near 3.1%.
GalR3 antagonist: blocks the human galanin receptor 3; O60755; HEK293 GalR3-CNG cAMP membrane potential fluorescence; galR3 body fused to GalR1 C-terminus; inhibition, % at 3 µM; hit rate 0.44% among 360,000;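 active means inhibition above the screen-wide average plus 3 SD, cut at about 13% in these data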;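 further: forskolin and galanin both at EC90 stimulate the cells; cAMP rise reported by CNG channel membrane potential dye signal; 0% = forskolin plus galanin with DMSO and 100% = forskolin alone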
CHO parental Ca: signal in parental CHO cells, OX1R antagonist counter-screen. parental CHO-K1, ATP-induced calcium, Fluo-8 fluorescence. inhibition, % at 5.6 µM. hit rate 0.63% among 330,000;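 active means inhibition above that plate's mean sample inhibition plus 3 SD, cut at about 26% in these data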;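 further: 0% = ATP-challenged DMSO wells and 100% = DMSO wells without ATP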
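Material: Parental CHO cells | Reagent: ATP | Compound dosing: Single nominal dose of 5.6 µM per compound | Detection: Intracellular calcium via Fluo-8 no-wash fluorescent dye | Read-out: % inhibition of ATP-induced calcium mobilization | Benchmarks: Low control ATP plus DMSO, high control DMSO only | Replicates: Singlicate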
OX1R antag-1: antagonists of human orexin 1 receptor (OX1R); hit rate 1.8% among 330,000; O43613; OX1R-expressing cells, FRET antagonist read-out; inhibition, % at 6.6 µM; AID 485270; in the data active means inhibition mostly above about 38%, no sharp cut-off; inactive means mostly below about 40%;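 further: 0% = agonist challenge alone and 100% = reference antagonist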
Target sequence (O43613 whole entry, looked up): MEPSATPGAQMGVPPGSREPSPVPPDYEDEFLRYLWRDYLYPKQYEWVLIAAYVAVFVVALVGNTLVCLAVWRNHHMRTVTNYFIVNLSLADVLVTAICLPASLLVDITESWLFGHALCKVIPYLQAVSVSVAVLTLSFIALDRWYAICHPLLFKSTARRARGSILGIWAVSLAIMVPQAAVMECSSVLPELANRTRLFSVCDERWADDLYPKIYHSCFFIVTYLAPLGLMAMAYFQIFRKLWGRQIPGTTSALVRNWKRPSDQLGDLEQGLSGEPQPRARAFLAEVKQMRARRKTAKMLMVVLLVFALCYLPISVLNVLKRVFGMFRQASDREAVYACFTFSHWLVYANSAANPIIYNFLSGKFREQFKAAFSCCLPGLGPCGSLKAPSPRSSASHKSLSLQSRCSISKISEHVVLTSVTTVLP
GPR7 antagonist: antagonists of human GPR7 (neuropeptides B/W receptor 1). P48145. GPR7-expressing cells, fluorescence antagonist assay. inhibition, % at 4.4 µM. hit rate 1.1% among 290,000; in the data active means inhibition above about 16%, passing the limit was not always enough;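 further: cells stimulated with the agonist NPW; 0% = agonist with vehicle and 100% = vehicle without agonist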
OX1R antag-2: human HCRTR1 antagonism; O43613; CHO/OX1R cells, Fluo-8 calcium fluorescence, orexin A; inhibition, % at 5 µM; hit rate 0.43% among 330,000; AID 434989;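 active means inhibition above its plate's threshold, mean inhibition of all tested compounds on the plate plus 3 SD, cut at about 37% in these data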;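 further: 0% = orexin A challenge wells and 100% = SB-334867-A antagonist wells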
* marks the source's active call; other numbers are inactive results; / = no result given.

SMILES | GalR3 antagonist | CHO parental Ca | OX1R antag-1 | GPR7 antagonist | OX1R antag-2
Cc1ccc2nc3c(cc(C(=O)NCC4CCCO4)c(=N)n3C3CCCC3)c(=O)n2c1 (centres undefined) | -6 | -13 | 58* | -7 | -21
CCCNc1nc2nc3ccccn3c(=O)c2cc1C(=O)NCCN1CCOCC1 | -7 | -5 | 52* | -8 | -7
CCN1/C(=C/C=C/c2sc3ccccc3[n+]2CC)Sc2ccccc21 | / | 61* | 41* | / | 36
COc1ccc(OC)c(S(=O)(=O)Oc2ccc(N)c3ccccc23)c1 | -7 | -3 | 43* | / | -13
CCOC(=O)C(C)N1C(=O)S/C(=C\c2ccc(-c3ccccc3C(=O)O)o2)C1=O (centres undefined) | 5 | 4 | 3 | 0 | -1
COc1ccc2[nH]c(=O)c(CNc3cccc(C)c3)cc2c1 | 4 | -17 | 48* | 2 | -14
Cc1ccc2c(c1)c(N=O)c(O)n2Cc1ccc(Cl)cc1 | 5 | 36* | 6 | -5 | -2
CCOC(=O)C1=C[C@@H](c2ccccc2)N(S(=O)(=O)c2ccc(C)cc2)[C@H]1c1ccccc1Cl | -7 | / | / | / | /
CCCn1cc(C(=O)Nc2ccc(Oc3cccnc3)cc2)c2ccccc21 | -6 | / | / | / | /
CCOc1ccc(-n2c(=S)sc3c(=O)[nH]c(SCC(=O)NC4CCCCC4)nc32)cc1 | -3 | / | / | / | /
O=C(COc1ccccc1-c1ccccc1)Nc1ccc(S(=O)(=O)NCc2ccco2)cc1 | -5 | -3 | 47* | 5 | 20
CC1(C)CC(NS(=O)(=O)c2ccc(S(N)(=O)=O)cc2)CC(C)(C)N1 | -7 | 2 | -1 | -9 | -3
O=C(CSc1cccc[n+]1[O-])Nc1ccc([N+](=O)[O-])cc1Cl | -1 | -6 | 65* | -7 | -14
COc1ccc(OC)c2[nH]c(=O)c(CCNC(C)=O)cc12 | 1 | -14 | 8 | -2 | -1
CC1(C)C(C=C(Cl)Cl)C1C(=O)Nc1ccc([N+](=O)[O-])cc1 (centres undefined) | -4 | 50* | 29 | -5 | 25
COC(=O)Cc1ccc(OC2(C)CCN(Cc3ccc(-c4ccccn4)cc3)C2)cc1 (centres undefined) | -4 | / | / | / | /
N#CC1=C(N)NC(SCc2ccc(Cl)cc2)=C(C#N)C12CCCCC2 | -3 | 47* | 25 | 7 | 54*
C/C(=N\NC(=O)c1nnn(-c2nonc2N)c1C)c1ccc(-c2ccccc2)cc1 | -8 | -5 | 11 | 20* | -65
O=C(NCCc1ccccc1Cl)[C@@H]1CCCN1C(=O)[C@@H](NC(=O)N1CCOCC1)C1CCCCC1 | -6 | / | / | / | /
Cc1ccc([C@H]2C(C(=O)O)=CC[C@@H](c3ccc(C)cc3)N2S(=O)(=O)c2ccccc2C)cc1 | 2 | -19 | 45* | / | 0
CCC(C)Sc1ccc(-c2nc3ccc(C)cn3c2NCc2ccccc2)cc1OC (centres undefined) | / | 35 | 56 | / | 56*
O=S(=O)(CCSc1nc2ccccc2s1)c1nc2ccccc2s1 | -7 | -13 | 53* | 15 | 16
CN1CCN(Cn2cc(/C=C/C(=O)c3ccccc3)c3ccccc32)CC1 | / | -13 | 40* | -6 | 14
O=C(Nc1ccc(Br)cn1)c1ccc(Cl)s1 | -12 | -31 | 53* | -3 | -21
O=C1Nc2ccccc2C1(O)c1ccccc1 (centres undefined) | -2 | 0 | 13 | -11 | -13
SMILES | GalR3 antagonist | CHO parental Ca | OX1R antag-1 | GPR7 antagonist | OX1R antag-2
NC(=S)N/N=C/c1ccc(-c2ccc([N+](=O)[O-])cc2)o1 | -6 | -6 | 21 | 6 | -10
CC(C)C[C@H](NS(=O)(=O)c1ccc(F)cc1F)C(=O)N1CCC[C@H]1C(=O)NCc1ccccc1 | -6 | / | / | / | /
COc1ccc(NC(=O)c2sc(=O)n(Cc3ccccc3C#N)c2C)cc1OC | -2 | / | / | / | /
CCS(=O)(=O)CCSc1nc2ccccc2s1 | 0 | -15 | 14 | -12 | -16
Cc1ccccc1OCCC(=O)Nc1ccc(S(=O)(=O)N2CCCC2)cc1 | -4 | / | / | / | /
CC1(C)Cc2cccc(OCC(=O)OCc3nnc(-c4ccc([N+](=O)[O-])cc4)o3)c2O1 | -5 | -2 | 50* | / | -7
CCN(CC)c1ccc(-c2sc(Nc3ccccc3)n[n+]2-c2ccc(F)cc2)cc1 | 4 | -11 | 15 | 6 | -11
CC(=O)N(C)C[C@@H]1Oc2cc(Br)ccc2S(=O)(=O)N([C@H](C)CO)C[C@@H]1C | -6 | / | / | / | /
COc1ccc(NC(=O)C(c2ccc(OC)cc2)n2c(=O)c(-c3cc4ccccc4[nH]3)nc3ccccc32)cc1 (centres undefined) | -5 | / | / | / | /
COc1ccc2oc(=O)c(C(=O)NC3CCCCCC3)cc2c1 | -4 | -11 | 6 | -2 | -30
COC(=O)CCCCC1SCC2NC(=O)NC21 (centres undefined) | -4 | 7 | 20 | -3 | -4
